In one series the test system is Liver microsomes. The series is described as follows: Intrinsic clearance in human liver microsomes after 15 mins. Format: ADME, Microsome. Summed up: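 Compound at 0.3 μmol/L (0.03% DMSO final) was incubated with pooled human liver microsomes (0.1 mg/mL protein) and an NADPH-generating system at 37 °C for 0 and 15 min. Reactions were quenched with acetonitrile/methanol containing internal standard. Parent depletion was measured by LC/MS/MS. Values are the mean of six measurements.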
(Liver microsomes are a subcellular fraction often used to study metabolism.)

A short description of series [1]: Clearance in CD1 (ICR) mouse at 3 mg/kg, iv. It is filed as ADME, organism-based. Further details: dose 3 mg/kg, route intravenous. Particulars: in vivo. Summed up: (§1)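 Male fasted CD1 (ICR) mice dosed i.v. 3 mg/kg or p.o. 10 mg/kg (10 mL/kg each). Vehicle was DMSO/5% glucose with 1/250 volume 5 mol/L HCl (1:19 i.v., 1:9 p.o.). Vena cava blood was drawn at 0.083 (i.v. only), 0.25, 0.5, 1, 2, 4, 6, 8 and 24 h, n = 4 per time point. Plasma was extracted and assayed by reversed-phase HPLC with fluorescence detection. Values are the mean of four animals.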

A short description of series [2]: Volume of distribution at steady state in CD1 (ICR) mouse 3 mg/kg, iv. Further details: dose 3 mg/kg, route intravenous. To be noted: in vivo, read-out: Vdss. Format: ADME, organism-based. In outline: as §1
The nature of series [3]: Cmax in CD1 (ICR) mouse at 10 mg/kg, po. Format: ADME, organism-based. Further details: dose 10 mg/kg, route oral. Particulars: in vivo. Summed up:
as §1

Series [4] can be described thus: AUC in CD1 (ICR) mouse at 10 mg/kg, po. Particulars: plasma. Further details: dose 10 mg/kg, route oral. Format: ADME, organism-based. In outline:
as §1

Series [5] can be described thus: Tmax in CD1 (ICR) mouse 10 mg/kg, po. It is filed as ADME, organism-based. Further details: dose 10 mg/kg, route oral. To be noted: in vivo. Summed up: as §1
Series [6] is described as follows: AUC in CD1 (ICR) mouse at 3 mg/kg, iv. Format: ADME, organism-based. Further details: dose 3 mg/kg, route intravenous. To be noted: plasma. Summed up:
as §1

Series [7] is described as follows: Terminal half life in CD1 (ICR) mouse at 3 mg/kg, iv. It is filed as ADME, organism-based. Further details: dose 3 mg/kg, route intravenous. To be noted: in vivo, read-out: beta t1/2 (converted). In outline: as §1
Series [8] in a line: Oral bioavailability in CD1 (ICR) mouse at 10 mg/kg. It is filed as ADME, organism-based. To be noted: in vivo. In outline:
as §1

Molecules are shown by their SMILES.

`CCc1nn2c(-c3c(C)cc(C)cc3OC)cccc2c1N(CC1CC1)CC1CC1` came in with a CLint in the series with Liver microsomes of 1120 µL/min/mg.
Still for that read-out and setting: in the case of `COCc1cc(OC)c(-c2cccc3c(N(CC4CCOCC4)CC4CC4)c(C#N)nn23)c(OC)c1` it was 1100 µL/min/mg; in that of `CCc1nn2c(-c3c(C)cc(C)cc3OC)cccc2c1N(CC1CCOCC1)CC1CC1`, 450 µL/min/mg.
For `CCCN(CC1CCOCC1)c1c(CC)nn2c(-c3c(OC)cc(COC)cc3OC)cccc12`, the CLint in the series with Liver microsomes is 700 µL/min/mg.
The same measure, in the same setting: next, `CCc1nn2c(-c3cc(OC)c(OC)cc3OC)cccc2c1N(CC1CCOCC1)CC1CC1`: 600 µL/min/mg; `CCc1nn2c(-c3c(C)cc(OC)cc3OC)cccc2c1N(CC1CCOCC1)CC1CC1`: 450 µL/min/mg.
The same measure, in the same setting: next, `CCc1nn2c(-c3c(OC)cccc3OC)cccc2c1N(CC1CCOCC1)CC1CC1`: 740 µL/min/mg; `CCc1nn2c(-c3c(C)cc(C)cc3OC)cccc2c1N(CCOC)CC1CC1`: 1690 µL/min/mg; `CCc1nn2c(-c3c(C)cc(C)cc3OC)cccc2c1N(CC1CC1)CC1CCCO1` (centres undefined): 1230 µL/min/mg.
As for `CCc1nn2c(-c3c(COC)cc(OC)cc3OC)cccc2c1N(CC1CCOCC1)CC1CC1`, in the series with Liver microsomes, the CLint was found to be 530 µL/min/mg.
In turn, `CCc1nn2c(-c3c(OC)cc(OC)cc3OC)cccc2c1N(CC1CCOCC1)CC1CC1` showed a CLint in the series on Liver microsomes of 450 µL/min/mg.
On the same count and under the same terms, in the case of `CCc1nn2c(-c3c(OC)cc(C)cc3OC)cccc2c1N(CC1CCOCC1)CC1CC1` it was 440 µL/min/mg.
With `CCc1nn2c(-c3c(OC)cc(COC)cc3OC)cccc2c1N(CC1CCOCC1)CC1CC1.Cc1ccc(S(=O)(=O)O)cc1`, in [1], the clearance (as a rule, a measure of how efficiently the substance is removed, as volume per time) is 2.6 L/h/kg. The Vd in series [2] came to 3.74 L/kg. Further, in series [3], the Cmax (commonly the peak of the concentration-time curve) stood at 0.32 µg/mL. The AUC – broadly, concentration integrated over time – in [4] came out at 0.87 µg·h/mL; in series [6], 0.85 µg·h/mL. Also, the time to peak (Tmax) (usually the time from dosing to the highest level) in [5] is 0.25 h. For the same molecule, in series [7], the half-life is 2.2 h. In addition, in [8], the bioavailability (commonly dose-corrected exposure relative to a reference, in per cent) turned out to be 31%.
`COCc1cc(OC)c(-c2cccc3c(N(CC4CCOCC4)CC4CC4)c(C)nn23)c(OC)c1` yielded a CLint with Liver microsomes of 110 µL/min/mg.
The molecule `COCc1cc(OC)c(-c2cccc3c(N(CC4CCOCC4)CC4CC4)c(SC)nn23)c(OC)c1` registered a CLint in the series with Liver microsomes of 340 µL/min/mg.
Consider `COCc1cc(OC)c(-c2cccc3c(N(CC4CCOCC4)CC4CC4)c(OC)nn23)c(OC)c1`, for which the CLint in the series with Liver microsomes was determined as 760 µL/min/mg.
The molecule `CCc1nn2c(-c3c(OC)cc(COC)cc3OC)cccc2c1N(CC1CCOCC1)CC1CC1` gave a CLint with Liver microsomes of 300 µL/min/mg.
On the same count and under the same terms, next, `CCc1nn2c(-c3c(C)cc(C)cc3OC)cccc2c1N(CC1CC1)CC1CCOC1` (centres undefined): 1350 µL/min/mg.
Same read-out and setting: in the case of `CCc1nn2c(-c3c(C)cc(C)cc3OC)cccc2c1N(CCCF)CC1CC1` it was 1410 µL/min/mg.
Consider `CCCN(CC1CCOCC1)c1c(CC)nn2c(-c3c(OC)cc(C)cc3OC)cccc12`, for which, in the series on Liver microsomes, the CLint came to 890 µL/min/mg.
On the same count and under the same terms, next, `CCOCc1cc(OC)c(-c2cccc3c(N(CC4CCOCC4)CC4CC4)c(CC)nn23)c(OC)c1`: 520 µL/min/mg; `COc1cc(C)cc(OC)c1-c1cccc2c(N(CC3CCOCC3)CC3CC3)c(OC)nn12`: 570 µL/min/mg.

For the origin of these results see ChEMBL document CHEMBL2086316, “Synthesis and structure-activity relationships of pyrazolo[1,5-a]pyridine derivatives: potent and orally active antagonists of corticotropin-releasing factor 1 receptor” (J Med Chem, 2012).
